Reference: ChEMBL document CHEMBL2331168, “Anticonvulsant evaluation of aminoalkanol derivatives of 2- and 4-methylxanthone” (Bioorg Med Chem, 2013)
Calls of active or inactive are those of the source.

Key:
Mus musculus [1] = assay: Anticonvulsant activity in albino mouse assessed as protection against subcutaneous pentetrazole-induced seizures at 30 mg/kg, ip after 0.5 hrs; assay type: functional, organism-based; design: dose 30 mg/kg
How it was run: (§1)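 Male albino mice (Carworth Farms No. 1) received compound ip in 0.5% methylcellulose, then pentetrazole 85 mg/kg sc in 0.9% NaCl at 0.5 or 4 h. Mice were watched for at least 30 min. Protection meant no threshold seizure, defined as a single clonic spasm lasting at least 5 s. Scored as protected/tested.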

Rattus norvegicus [2] = assay: Neurotoxicity in Sprague-Dawley rat assessed as minimal motor impairment at 30 mg/kg, po after 0.25 hrs by rotorod test; conditions: in vivo
Mus musculus [3] = assay: Anticonvulsant activity in albino mouse assessed as protection against subcutaneous pentetrazole-induced seizures at 30 mg/kg, ip after 4 hrs; assay type: functional, organism-based; design: dose 30 mg/kg; how it was run: as §1
Mus musculus [4] = assay: Neurotoxicity in albino mouse assessed as minimal motor impairment at 300 mg/kg, ip after 0.5 hrs by rotorod test; assay type: toxicity, organism-based; design: dose 300 mg/kg, route intraperitoneal; conditions: in vivo
How it was run: (§2)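 Male albino mice (Carworth Farms No. 1) were dosed ip with suspensions in 0.5% methylcellulose and put on a 1 in. knurled rod rotating at 6 rpm at set times after dosing. Neurotoxicity meant failure to stay on the rod for at least 1 min in each of three trials. Scored as impaired/tested.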

Mus musculus [5] = assay: Anticonvulsant activity in albino mouse assessed as protection against maximal electroshock-induced seizures at 30 mg/kg, ip after 0.5 hrs; assay type: functional, organism-based; design: dose 30 mg/kg
How it was run: (§3)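 Male albino mice (Carworth Farms No. 1) were given the compound ip as a suspension in 0.5% methylcellulose at 3–300 mg/kg. MES testing was at 0.5 and 4 h, sometimes also at 0.25 and 1 h. Current was 60 Hz, 50 mA, 0.2 s via corneal electrodes, with saline eye drops. Protection meant no hindlimb tonic extension, scored as protected/tested.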

Mus musculus [6] = assay: Anticonvulsant activity in albino mouse assessed as protection against subcutaneous pentetrazole-induced seizures at 300 mg/kg, ip after 4 hrs; assay type: functional, organism-based; design: dose 300 mg/kg; how it was run: as §1
Rattus norvegicus [7] = assay: Anticonvulsant activity in Sprague-Dawley rat assessed as protection against maximal electroshock-induced seizures at 30 mg/kg, po after 0.25 hrs; assay type: functional, organism-based; design: dose 30 mg/kg
How it was run: (§4)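 Male Sprague-Dawley rats dosed orally at 30 mg/kg and tested at 0.25, 0.5, 1, 2 and 4 h. Seizures were induced by 60 Hz alternating current at 150 mA for 0.2 s through corneal electrodes, after a drop of 0.9% NaCl in each eye. Protection meant abolition of hindlimb tonic extension. Reported as protected/tested, usually 4 rats per time point.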

Mus musculus [8] = assay: Anticonvulsant activity in albino mouse assessed as protection against subcutaneous pentetrazole-induced seizures at 100 mg/kg, ip after 4 hrs; assay type: functional, organism-based; design: dose 100 mg/kg; how it was run: as §1
Rattus norvegicus [9] = assay: Neurotoxicity in Sprague-Dawley rat assessed as minimal motor impairment at 30 mg/kg, po after 2 hrs by rotorod test; conditions: in vivo
Mus musculus [10] = assay: Anticonvulsant activity in albino mouse assessed as protection against subcutaneous pentetrazole-induced seizures at 300 mg/kg, ip after 0.5 hrs; assay type: functional, organism-based; design: dose 300 mg/kg; how it was run: as §1
Mus musculus [11] = assay: Neurotoxicity in albino mouse assessed as minimal motor impairment at 30 mg/kg, ip after 4 hrs by rotorod test; assay type: toxicity, organism-based; design: dose 30 mg/kg, route intraperitoneal; conditions: in vivo; how it was run: as §2
Rattus norvegicus [12] = assay: Neurotoxicity in Sprague-Dawley rat assessed as minimal motor impairment at 30 mg/kg, po after 0.5 hrs by rotorod test; conditions: in vivo
Mus musculus [13] = assay: Anticonvulsant activity in albino mouse assessed as protection against maximal electroshock-induced seizures at 300 mg/kg, ip after 4 hrs; assay type: functional, organism-based; design: dose 300 mg/kg; how it was run: as §3
Rattus norvegicus [14] = assay: Anticonvulsant activity in Sprague-Dawley rat assessed as protection against maximal electroshock-induced seizures at 30 mg/kg, po after 4 hrs; assay type: functional, organism-based; design: dose 30 mg/kg; how it was run: as §4
Mus musculus [15] = assay: Anticonvulsant activity in albino mouse assessed as protection against subcutaneous pentetrazole-induced seizures at 100 mg/kg, ip after 0.5 hrs; assay type: functional, organism-based; design: dose 100 mg/kg; how it was run: as §1
Mus musculus [16] = assay: Anticonvulsant activity in albino mouse assessed as protection against maximal electroshock-induced seizures at 300 mg/kg, ip after 0.5 hrs; assay type: functional, organism-based; design: dose 300 mg/kg; how it was run: as §3
Mus musculus [17] = assay: Anticonvulsant activity in albino mouse assessed as protection against maximal electroshock-induced seizures at 30 mg/kg, ip after 4 hrs; assay type: functional, organism-based; design: dose 30 mg/kg; how it was run: as §3
Rattus norvegicus [18] = assay: Neurotoxicity in Sprague-Dawley rat assessed as minimal motor impairment at 30 mg/kg, po after 1 hr by rotorod test; conditions: in vivo
Rattus norvegicus [19] = assay: Neurotoxicity in Sprague-Dawley rat assessed as minimal motor impairment at 30 mg/kg, po after 4 hrs by rotorod test; conditions: in vivo
Rattus norvegicus [20] = assay: Anticonvulsant activity in Sprague-Dawley rat assessed as protection against maximal electroshock-induced seizures at 30 mg/kg, po after 0.5 hrs; assay type: functional, organism-based; design: dose 30 mg/kg; how it was run: as §4
Mus musculus [21] = assay: Anticonvulsant activity in albino mouse assessed as protection against maximal electroshock-induced seizures at 100 mg/kg, ip after 4 hrs; assay type: functional, organism-based; design: dose 100 mg/kg; how it was run: as §3
Mus musculus [22] = assay: Neurotoxicity in albino mouse assessed as minimal motor impairment at 100 mg/kg, ip after 4 hrs by rotorod test; assay type: toxicity, organism-based; design: dose 100 mg/kg, route intraperitoneal; conditions: in vivo; how it was run: as §2
Mus musculus [23] = assay: Neurotoxicity in albino mouse assessed as minimal motor impairment at 300 mg/kg, ip after 4 hrs by rotorod test; assay type: toxicity, organism-based; design: dose 300 mg/kg, route intraperitoneal; conditions: in vivo; how it was run: as §2
Mus musculus [24] = assay: Neurotoxicity in albino mouse assessed as minimal motor impairment at 100 mg/kg, ip after 0.5 hrs by rotorod test; assay type: toxicity, organism-based; design: dose 100 mg/kg, route intraperitoneal; conditions: in vivo; how it was run: as §2
Mus musculus [25] = assay: Neurotoxicity in albino mouse assessed as minimal motor impairment at 30 mg/kg, ip after 0.5 hrs by rotorod test; assay type: toxicity, organism-based; design: dose 30 mg/kg, route intraperitoneal; conditions: in vivo; how it was run: as §2
Rattus norvegicus [26] = assay: Anticonvulsant activity in Sprague-Dawley rat assessed as protection against maximal electroshock-induced seizures at 30 mg/kg, po after 2 hrs; assay type: functional, organism-based; design: dose 30 mg/kg; how it was run: as §4
Mus musculus [27] = assay: Anticonvulsant activity in albino mouse assessed as protection against maximal electroshock-induced seizures at 100 mg/kg, ip after 0.5 hrs; assay type: functional, organism-based; design: dose 100 mg/kg; how it was run: as §3

Compound | Activity (Mus musculus [1]) | Activity (Rattus norvegicus [2]) | Activity (Mus musculus [3]) | Activity (Mus musculus [4]) | Activity (Mus musculus [5]) | Activity (Mus musculus [6]) | Activity (Mus musculus [8]) | Activity (Rattus norvegicus [9]) | Activity (Mus musculus [10]) | Activity (Mus musculus [11]) | Activity (Rattus norvegicus [12]) | Activity (Mus musculus [13]) | Activity (Mus musculus [15]) | Activity (Mus musculus [16]) | Activity (Mus musculus [17]) | Activity (Rattus norvegicus [18]) | Activity (Rattus norvegicus [19]) | Activity (Mus musculus [22]) | Activity (Mus musculus [24]) | Activity (Mus musculus [25]) | other results
CC[C@@H](CO)NCc1cccc2c(=O)c3ccc(OC)cc3oc12 | inactive | Non-toxic | inactive | Toxic | inactive | inactive | inactive | Non-toxic | inactive | Non-toxic | Non-toxic | Active | inactive | Active | inactive | Non-toxic | Non-toxic | – | – | – | Activity (Rattus norvegicus [7]): inactive; Activity (Rattus norvegicus [14]): inactive
CC[C@H](CO)NCc1cccc2c(=O)c3ccc(OC)cc3oc12 | inactive | Non-toxic | inactive | Toxic | inactive | inactive | inactive | Non-toxic | inactive | Non-toxic | Non-toxic | Active | inactive | Active | inactive | Non-toxic | Non-toxic | Non-toxic | Non-toxic | Non-toxic | Activity (Rattus norvegicus [20]): inactive; Activity (Mus musculus [21]): inactive; Activity (Mus musculus [23]): Non-toxic
C[C@H](CO)NCc1ccc2oc3ccc(Cl)cc3c(=O)c2c1 | inactive | Non-toxic | inactive | – | inactive | inactive | inactive | Non-toxic | inactive | Non-toxic | Non-toxic | Active | inactive | Active | inactive | Non-toxic | Non-toxic | Non-toxic | Non-toxic | Non-toxic | Activity (Rattus norvegicus [20]): inactive; Activity (Mus musculus [21]): inactive; Activity (Rattus norvegicus [26]): inactive; Activity (Mus musculus [23]): Non-toxic
CC(CO)NCc1ccc2oc3ccc(Cl)cc3c(=O)c2c1 (racemic) | inactive | Non-toxic | inactive | Non-toxic | inactive | inactive | inactive | Non-toxic | inactive | Non-toxic | Non-toxic | Active | inactive | inactive | inactive | Non-toxic | Non-toxic | Non-toxic | Non-toxic | Non-toxic | Activity (Rattus norvegicus [20]): inactive; Activity (Rattus norvegicus [7]): inactive; Activity (Rattus norvegicus [26]): inactive; Activity (Mus musculus [23]): Non-toxic; Activity (Mus musculus [27]): inactive
COc1ccc2c(=O)c3cccc(CNC(C)(C)CO)c3oc2c1 | inactive | Non-toxic | inactive | Toxic | inactive | – | inactive | Non-toxic | – | Non-toxic | Non-toxic | – | inactive | – | inactive | Non-toxic | Non-toxic | Non-toxic | Toxic | Non-toxic | Activity (Rattus norvegicus [7]): inactive; Activity (Mus musculus [21]): inactive; Activity (Rattus norvegicus [26]): inactive; Activity (Mus musculus [27]): Active
COc1ccc2c(=O)c3cccc(CNCC(C)O)c3oc2c1 (racemic) | inactive | – | inactive | Toxic | inactive | – | inactive | – | – | Non-toxic | – | – | inactive | – | inactive | – | – | – | Toxic | Non-toxic | Activity (Mus musculus [27]): Active
